According to paper PMC7781011 (Journal of Inflammation Research, 2020):
Where two headings read alike, the source gives them in different places.

How the values were obtained:
[1] = tested on: PGE2 production, colon tumor spheroids of Apc^Pirc/+ rats; test: PGE2 in colon spheroid culture supernatant; type: cell-based, rat; conditions: compared with the untreated control
How it was run: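 Pirc rat colorectal crypt/single-cell spheroids grown in ultra-low-attachment wells in B27/N2, FBS, EGF, Noggin, R-spondin 1 and Y-27632 medium, changed every other day. PGE2 in supernatants of treated and untreated wells measured by ELISA, in pg/mL.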

[2] = tested on: PGE2 production in LPS-stimulated macrophages of humans, mice, and rats; test: PGE2 production in LPS-stimulated macrophages, range over species; type: cell-based; conditions: Macrophage, read-out: IC50 range PGE2 production
How it was run: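 Human macrophages derived from THP-1 monocytes with PMA. Rat/mouse peritoneal macrophages collected by lavage with ice-cold DMEM, selected by glass adherence (1 h, 37°C), Trypan-blue checked. Cells in DMEM+10% FBS at 10,000 (96-well) or 40,000 (24-well) per well, given non-toxic compound doses, then LPS 10 µg/mL for 24 h. PGE2, PGI2 and LTB4 measured in supernatant. IC50 by four-parameter nonlinear regression.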

mouse COX-1 = target: T1, mouse COX-1 (Mus musculus, UniProt P22437); test: Cell-free fluorometric COX-1 assay; type: biochemical
T1 sequence (P22437 27-602): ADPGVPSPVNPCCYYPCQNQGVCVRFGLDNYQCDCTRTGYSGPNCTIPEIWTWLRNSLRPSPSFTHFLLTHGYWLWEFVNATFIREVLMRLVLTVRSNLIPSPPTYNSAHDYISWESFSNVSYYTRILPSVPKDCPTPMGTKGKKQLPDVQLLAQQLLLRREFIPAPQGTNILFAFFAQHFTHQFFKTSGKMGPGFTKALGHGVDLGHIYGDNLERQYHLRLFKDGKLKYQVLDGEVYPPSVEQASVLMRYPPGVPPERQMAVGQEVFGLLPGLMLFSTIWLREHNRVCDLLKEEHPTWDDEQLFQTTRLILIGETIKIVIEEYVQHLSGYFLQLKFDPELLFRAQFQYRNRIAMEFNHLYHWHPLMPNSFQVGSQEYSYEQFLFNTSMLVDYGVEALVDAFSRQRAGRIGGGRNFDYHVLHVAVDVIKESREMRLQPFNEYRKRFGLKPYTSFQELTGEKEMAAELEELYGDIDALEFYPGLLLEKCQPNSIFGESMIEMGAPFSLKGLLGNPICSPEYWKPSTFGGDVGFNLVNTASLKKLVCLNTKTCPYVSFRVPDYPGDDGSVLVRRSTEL

human COX-2 [3] = target: T2, human COX-2 (Homo sapiens, UniProt P35354); test: Binding assay using isothermal titration calorimetry
T2 sequence (P35354 18-604): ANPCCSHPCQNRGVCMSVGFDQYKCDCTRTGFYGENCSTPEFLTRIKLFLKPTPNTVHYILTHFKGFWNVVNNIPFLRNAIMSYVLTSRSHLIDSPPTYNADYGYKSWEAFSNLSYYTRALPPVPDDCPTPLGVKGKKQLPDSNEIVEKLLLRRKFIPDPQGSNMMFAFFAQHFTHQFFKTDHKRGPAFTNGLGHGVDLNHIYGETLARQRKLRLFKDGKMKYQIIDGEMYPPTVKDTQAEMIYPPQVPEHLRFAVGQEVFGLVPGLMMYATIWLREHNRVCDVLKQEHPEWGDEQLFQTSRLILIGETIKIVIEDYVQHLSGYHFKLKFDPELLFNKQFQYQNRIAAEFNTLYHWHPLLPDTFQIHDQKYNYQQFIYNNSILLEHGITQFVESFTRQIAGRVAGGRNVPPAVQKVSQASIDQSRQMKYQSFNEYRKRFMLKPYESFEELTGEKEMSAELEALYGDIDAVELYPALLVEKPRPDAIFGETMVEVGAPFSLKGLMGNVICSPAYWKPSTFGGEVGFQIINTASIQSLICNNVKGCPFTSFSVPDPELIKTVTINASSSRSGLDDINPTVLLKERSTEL
How it was run: (§1)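 Serial injections of test compound (up to 1 mM) into enzyme-containing cell at 1 mM protein, both dissolved in PBS and degassed before use. Titration continued until heat signal approached zero at saturation. Isotherm fitted to obtain dissociation constant KD.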

human COX-1 [4] = target: T3, human COX-1 (Homo sapiens, UniProt P23219); test: Circular dichroism, change in secondary structure; conditions: CD, Human COX-1, LFA-9 10 µM
How it was run: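 Native and compound-treated (0.1–10 µM) enzymes in PBS pH 7.4 at final protein 200 µM. CD spectra corrected by subtracting buffer blanks. Percent change in secondary structure (α-helix, β-sheet) calculated with the CAPITO analysis server.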

[5] = In vitro metabolic stability in activated liver S9 fraction; type: in vitro ADME; conditions: rat liver S9 fraction activated with NADPH, UDPGA, GSH, PAPS; 500 µM
How it was run: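 Mouse or rat liver S9 fraction isolated and activated with NADPH, UDPGA, GSH and PAPS before compound addition. Samples taken at 0, 15, 30, 45 and 60 min. Compound extracted with acetonitrile and quantified by reversed-phase HPLC with PDA detection. Percent remaining calculated from peak areas at 0 and 60 min.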

human 5-LOX = target: T4, human 5-LOX (Homo sapiens, UniProt P09917); test: Binding assay using isothermal titration calorimetry
T4 sequence (P09917 1-674): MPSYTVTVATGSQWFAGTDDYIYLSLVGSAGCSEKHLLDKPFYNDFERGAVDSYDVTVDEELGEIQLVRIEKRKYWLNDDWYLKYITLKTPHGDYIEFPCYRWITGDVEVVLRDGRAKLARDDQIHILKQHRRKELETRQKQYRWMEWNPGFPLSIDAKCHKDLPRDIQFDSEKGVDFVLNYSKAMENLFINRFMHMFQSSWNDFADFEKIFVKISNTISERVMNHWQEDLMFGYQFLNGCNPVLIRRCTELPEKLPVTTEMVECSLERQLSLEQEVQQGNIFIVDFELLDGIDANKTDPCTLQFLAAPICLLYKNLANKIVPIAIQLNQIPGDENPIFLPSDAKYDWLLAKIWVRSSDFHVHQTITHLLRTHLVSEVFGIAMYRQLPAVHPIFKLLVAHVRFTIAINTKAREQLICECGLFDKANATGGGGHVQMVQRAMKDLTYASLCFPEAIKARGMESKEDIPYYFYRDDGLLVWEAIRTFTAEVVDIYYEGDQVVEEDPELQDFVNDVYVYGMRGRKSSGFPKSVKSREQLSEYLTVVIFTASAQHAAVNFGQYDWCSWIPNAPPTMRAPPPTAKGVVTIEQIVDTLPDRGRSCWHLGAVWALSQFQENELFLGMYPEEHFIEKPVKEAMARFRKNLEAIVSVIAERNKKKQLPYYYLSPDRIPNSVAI
How it was run: as §1

human COX-2 [6] = target: T2, human COX-2; test: Cell-free fluorometric COX-2 assay; type: biochemical; conditions: up to the tested range of 1 mM
human COX-1 [7] = target: T3, human COX-1; test: Binding assay using isothermal titration calorimetry
How it was run: as §1

T3 sequence (P23219 24-599): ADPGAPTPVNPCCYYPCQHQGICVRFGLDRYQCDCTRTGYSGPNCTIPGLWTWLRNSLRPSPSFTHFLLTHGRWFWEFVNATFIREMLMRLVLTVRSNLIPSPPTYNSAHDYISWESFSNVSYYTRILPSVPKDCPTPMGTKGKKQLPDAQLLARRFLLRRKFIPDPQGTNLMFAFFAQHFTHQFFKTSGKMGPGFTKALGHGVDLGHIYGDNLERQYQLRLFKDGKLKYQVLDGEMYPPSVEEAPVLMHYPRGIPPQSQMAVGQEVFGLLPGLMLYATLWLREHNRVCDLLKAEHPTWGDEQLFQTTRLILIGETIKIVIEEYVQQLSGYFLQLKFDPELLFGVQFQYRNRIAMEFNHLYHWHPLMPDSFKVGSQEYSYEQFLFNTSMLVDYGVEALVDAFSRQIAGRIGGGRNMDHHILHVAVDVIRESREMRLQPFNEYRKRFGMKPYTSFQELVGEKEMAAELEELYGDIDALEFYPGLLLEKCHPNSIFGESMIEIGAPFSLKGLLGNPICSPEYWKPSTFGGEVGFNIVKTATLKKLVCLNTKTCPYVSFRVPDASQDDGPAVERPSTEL

## CC1(C)Cc2c(-c3ccccc3)c(-c3ccc(Cl)cc3)c(CC(=O)O)n2C1 [Licofelone, reference compound]
[1]
  inhibition of PGE2 production: 63%
[2]
  IC50: 0.56 to 1.31 µM
Mouse COX-1
  IC50: 1.74 µM

## CC1(C)Cc2c(-c3ccccc3)c(-c3ccc(Cl)cc3)c(CC(=O)NCC(=O)O)n2C1 [LFA-9, 2-[[2-[2-(4-chlorophenyl)-6,6-dimethyl-1-phenyl-5,7-dihydropyrrolizin-3-yl]acetyl]amino]acetic acid]
[1]
  inhibition of PGE2 production: 82%
Human COX-2 [3]
  Kd: > 1000 µM
Human COX-1 [4]
  Change in Secondary Structure: No change in secondary structure
[2]
  IC50: 0.47 to 0.78 µM
[5]
  LFA-9 remaining after 60-minutes incubation: 98.3%
Mouse COX-1; cell-free, mouse, up to the tested range of 1 mM
  inhibition of COX-1 activity: did not show inhibition
Human 5-LOX
  Kd: 18 µM
Human 5-LOX; read-out: KD (KD2), ITC, Human 5-LOX, sequential binding sites, second site
  Kd: 210 µM
Human COX-2 [6]
  inhibition of COX-2 activity: did not show inhibition
Human COX-1 [7]
  Kd: > 1000 µM
